KCNQ1 inh: inhibitors of human KCNQ1 potassium channel. B-score at 10 µM. actives 1.3% (n = 310,000). CHO-K1 KCNQ1, FluxOR thallium flux fluorescence; stronger effect = higher value. AID 2642. P51787;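 active = compounds whose thallium flux B-score, printed positive for inhibition, exceeds three library SD while starting fluorescence stays within three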;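 note: channel opened by potassium depolarization with thallium stimulus after 20 min compound exposure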
Target sequence (P51787 whole entry, looked up): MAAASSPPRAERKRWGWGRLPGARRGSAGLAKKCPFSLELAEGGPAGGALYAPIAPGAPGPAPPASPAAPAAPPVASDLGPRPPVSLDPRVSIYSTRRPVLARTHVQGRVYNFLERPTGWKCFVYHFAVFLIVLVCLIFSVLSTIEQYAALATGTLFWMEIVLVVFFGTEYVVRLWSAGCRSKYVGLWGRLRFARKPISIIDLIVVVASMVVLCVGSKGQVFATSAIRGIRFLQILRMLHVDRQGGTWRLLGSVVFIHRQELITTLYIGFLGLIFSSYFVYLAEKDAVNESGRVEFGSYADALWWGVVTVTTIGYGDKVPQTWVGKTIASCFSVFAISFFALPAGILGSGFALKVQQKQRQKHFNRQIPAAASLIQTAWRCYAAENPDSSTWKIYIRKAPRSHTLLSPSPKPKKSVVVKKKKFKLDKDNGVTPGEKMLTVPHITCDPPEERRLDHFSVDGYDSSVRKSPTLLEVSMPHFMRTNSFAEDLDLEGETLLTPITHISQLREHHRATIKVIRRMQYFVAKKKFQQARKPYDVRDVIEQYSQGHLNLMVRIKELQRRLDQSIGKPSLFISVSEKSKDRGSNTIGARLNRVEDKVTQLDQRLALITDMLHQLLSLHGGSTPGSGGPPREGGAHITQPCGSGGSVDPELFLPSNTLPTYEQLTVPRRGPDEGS
KCNQ1 pot: potentiators or activators of human KCNQ1 potassium channel. actives 0.35% (n = 310,000). B-score at 10 µM. CHO-K1 KCNQ1, thallium flux FluxOR fluorescence; stronger effect = higher value. P51787. AID 2648;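 active = fluorescence ratio B-score, a plate-corrected score, at least three library SD, with initial intensity B-score within 5 SD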
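Doses: Single concentration per compound, DMSO matched to controls | Test system: KCNQ1-transfected CHO-K1 cells | Timing: 90 min dye loading and 20 min compound exposure, both at room temperature | Measured by: Kinetic FluxOR thallium fluorescence, 10-s 1-Hz baseline, 110-s post-stimulus read | Medium: Assay buffer with matched DMSO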
hERG rescue: hERG (human) protection from proarrhythmic block. CHO-hERG, FluxOR thallium flux, dofetilide IC70 present. activation (rescue from dofetilide block), less the hit threshold, % at 10 µM. actives 0.51% (n = 310,000). AID 1511;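 active = activation above the mean of controls blocked by dofetilide plus 5 SD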;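 note: thallium influx through hERG after potassium depolarization seen as dye fluorescence rise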
KCNK9 inh: blocks the human KCNK9 two-pore domain potassium channel; Q9NPC2; HEK293 KCNK9, FluxOR thallium flux fluorescence; stronger effect = lower value; B-score at 10 µM; actives 1.2% (n = 310,000); AID 488922;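 active = ratio B-score over 3 SD below the library mean, with starting fluorescence within 5 SD of its mean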;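 note: negative B-score means less thallium flux so channel inhibition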
KCNK3 block: human KCNK3 channel inhibition, primary screen | B-score at 10 µM | AID 602410 | CHO-KCNK3 thallium flux, FluxOR fluorescence; stronger effect = lower value | O14649 | actives 0.84% (n = 340,000);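 active = B-score under library mean minus 4 SD, starting fluorescence ratio at most library mean plus 5 SD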;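 note: more negative B-score means stronger inhibition of thallium flux through KCNK3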
PHOSPHO1 inh: inhibitors of human PHOSPHO1 phosphatase; Q8TCT1; recombinant PHOSPHO1, absorbance phosphatase assay; inhibition, % at 13.3 µM; actives 1.1% (n = 290,000); in the data active = inhibition above about 60%
KCNQ1 inh valid: human KCNQ1 channel inhibition, validation assay; shares compounds with KCNQ1 inh; KCNQ1 cell line, FluxOR thallium flux fluorescence; inhibition, % at 10 µM; actives 93% (n = 1,600); AID 588353;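 active = primary screen active, with duplicate mean exceeding buffer control mean plus 3 SD of buffer wells, cut at about 28% in these data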;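 note: 0% = buffer control ratio and 100% = XE991 inhibitor control ratio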
CHO Tl flux: activity in parental CHO cells lacking KCNQ1. shares compounds with KCNQ1 inh. parental CHO-K1, FluxOR thallium flux fluorescence ratio; stronger effect = lower value; zero means no signal rise above baseline. fluorescence ratio (Tl flux) at 10 µM. actives 21% (n = 1,600);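 active = mean of duplicate thallium-flux fluorescence ratios in parental host cells more than 5 SD below the buffer control mean, cut at about 0.38 in these data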;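 note: ratio is peak minus minimum fluorescence divided by baseline fluorescence; actives read low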
KCNQ1 ephys val: human KCNQ1 inhibition validated by electrophysiology; shares compounds with KCNQ1 inh; KCNQ1-CHO cells, automated patch clamp current; calls only at 10 µM; actives 20% (n = 490); AID 624120;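 active = KCNQ1 current drop exceeding 3 SD of negative control wells, seen in both duplicate runs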;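 note: steady state current during a 2 s step from -80 to +40 mV; negative values mean current inhibition and positive values mean potentiation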
KCNQ2 inh: selectivity of KCNQ1 inhibitors: inhibition of rat KCNQ2 channel; inhibition, % at 10 µM; actives 71% (n = 1,600); shares compounds with KCNQ1 inh; KCNQ2 cells, FluxOR thallium flux fluorescence;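 active = mean percent inhibition of the KCNQ2 thallium signal more than 5 SD above the buffer-only control wells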;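 note: KCNQ2 expressed in CHO cells; 0% = buffer control wells and 100% = XE-991 inhibitor control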
KCNQ1 KCNE1 spec: human KCNQ1/KCNE1 inhibition in KCNQ1 specificity screen. actives 77% (n = 1,600). inhibition, % at 10 µM. shares compounds with KCNQ1 inh. KCNQ1/KCNE1 cells, FluxOR thallium flux fluorescence;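 active = mean percent inhibition of duplicate wells above the buffer-only control mean plus 3 SD of those controls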;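 note: 0% = buffer only wells and 100% = XE-991 inhibitor control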
KCNK9 inh conf: human KCNK9 inhibitor confirmation; shares compounds with KCNK9 inh; HEK293 KCNK9 cells, FluxOR thallium flux fluorescence; inhibition, % at 10 µM; actives 43% (n = 4,900); AID 492992;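 active = thallium signal inhibited by more than 5 SD of the compound-free buffer control wells, on both duplicate plates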;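 note: 0% = assay buffer control wells without compound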
Kir21 sel: selectivity of KCNK9 modulators against mouse Kir2.1; shares compounds with KCNK9 inh; Kir2.1 cells, FluxOR thallium flux fluorescence; inhibition, % at 10 µM; actives 4% (n = 4,900); AID 492993;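 active = thallium signal drop more than 5 SD beyond the mean of the no-compound control wells, seen in both duplicate plates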;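 note: signal is fluorescence rise after thallium addition divided by baseline fluorescence; plate controls were assay buffer only for no effect and full block by chlorpromazine control for full effect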
KCNK9 uninduced: second counter-screen for KCNK9 modulators: effect in non-induced cells. shares compounds with KCNK9 inh. non-induced KCNK9-HEK293, FluxOR thallium flux. inhibition, % at 10 µM. actives 40% (n = 4,900);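 active = thallium signal drop beyond 5 SD of the untreated control mean, on both duplicate plates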;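 note: plate controls were buffer only IC0 wells for no effect and SID17386958 at its maximal inhibitory level for full effect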
KCNK3 inh conf: confirmation of human KCNK3 two-pore domain potassium channel inhibitors. shares compounds with KCNK3 block. CHO-KCNK3 thallium flux, FluxOR fluorescence; 0% buffer, 100% carvedilol maximal block. ratio percent of control, % at 10 µM. actives 99% (n = 2,400). AID 651638;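 active = ratio percent of control, averaged over triplicates, above buffer control mean plus 5 SD, cut at about 64% in these data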;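 note: ratio is the fluorescence rise from min to max over baseline after thallium stimulus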
KCNK3 noninduced: counter-screen for KCNK3 inhibitors: effect in non-induced cells; thallium flux ratio (lower = more inhibition) at 10 µM; non-induced KCNK3 parental cells, FluxOR thallium flux; stronger effect = lower value; actives 40% (n = 2,400); AID 651747; shares compounds with KCNK3 block;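 active = thallium flux ratio, averaged over three wells, more than 5 SD below the buffer control mean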;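 note: host cells are CHO cells without KCNK3 induction; ratio is peak minus trough fluorescence over baseline then normalized to buffer controls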
* hit, by the source's call; i = inactive; x = not tested or not shown. The list is not random: actives were taken first. Their share in the collection is about 4%.

SMILES | KCNQ1 inh | KCNQ1 pot | hERG rescue | KCNK9 inh | KCNK3 block | PHOSPHO1 inh | KCNQ1 inh valid | CHO Tl flux | KCNQ1 ephys val | KCNQ2 inh | KCNQ1 KCNE1 spec | KCNK9 inh conf | Kir21 sel | KCNK9 uninduced | others
CC(C)(C)n1nnnc1C(c1ccc(Cl)cc1)N1CCCc2ccccc21 (stereo unspecified) | 6* | i | -11 | -11* | i | 32 | 82* | 0.43 | x | 88%* | 85%* | 56%* | i | 42%* | KCNK3 inh conf=131*;KCNK3 noninduced=0.13*
O=C(C(Cc1ccccc1)n1cccc1)N1CCN(c2cccc(Cl)c2)CC1 (stereo unspecified) | 8* | i | -6 | i | -9.2* | 6 | 116* | 0.33* | x | 117%* | 158%* | x | x | x | KCNK3 inh conf=98*;KCNK3 noninduced=0.14*
Cc1ccc(-c2nc3ccccn3c2NCc2ccc3c(c2)OCO3)cc1 | 10* | i | -44 | -17* | -9.9* | 0 | 118* | 0.39 | i | 113%* | 188%* | 52%* | i | i | KCNK3 inh conf=143*;KCNK3 noninduced=i
Cc1cc(C)cc(SCc2noc(C(=O)NCC3CC3)c2C(=O)NCC2CC2)c1 | i | i | -6 | i | x | x | x | x | x | x | x | i | i | i
CCN(CC)S(=O)(=O)c1cc(NC(=O)C2CCN(c3ncnc4sc(C)c(C)c34)CC2)ccc1Cl | 6* | i | -17 | i | -9.6* | x | 58* | 0.46 | x | 72%* | 95%* | x | x | x | KCNK3 inh conf=102*;KCNK3 noninduced=0.16*
Clc1ccccc1CSc1cc2c(nn1)-c1ccccc1CC2 | 9* | i | -15 | -11* | i | 32 | 82* | 0.4 | x | 97%* | 128%* | 46%* | i | 43%*
Cc1ccc(CON=C2CCN(c3ncc(C(F)(F)F)cc3Cl)CC2)cc1 | i | i | -9 | i | i | 24 | x | x | x | x | x | i | i | i
CCCCCCCCNC(=O)/C(C#N)=C/c1ccc(SC)cc1 | i | i | -4 | i | i | 8 | x | x | x | x | x | i | i | i
CC1CC(C)CN(S(=O)(=O)c2cc3c4c(c2)C(C)C(=O)N4CCC3)C1 (stereo unspecified) | i | i | -7 | i | i | 36 | x | x | x | x | x | x | x | x
CC(/C=N/NC(=O)c1ccccn1)=C\c1ccco1 | i | i | -7 | i | i | -5 | x | x | x | x | x | x | x | x
COc1ccc(F)cc1C(=O)C1CCCN(Cc2cn(C)c3ccccc23)C1 (stereo unspecified) | i | i | -10 | i | i | 36 | x | x | x | x | x | i | i | i
C(=NN=C1c2ccccc2-c2ccccc21)c1ccc2c(c1)OCO2 | x | x | x | x | i | x | x | x | x | x | x | x | x | x

Assay outcomes from PubChem.
